The source of these data is ChEMBL document CHEMBL1132493, “Synthesis and in vitro evaluation of new 8-amino-1,4-benzoxazine derivatives as neuroprotective antioxidants” (J Med Chem, 1999).

The structures appear in SMILES notation.

The nature of data set [1]: (§1) In vitro neurotoxicity (Maximum Tolerated concentration[MTC]) was measured by quantification of cellular lysis after measurement of LDH activity released from damaged cells. The format is toxicity, cell-based. As to conditions: mouse, HT-22 cells; read-out: MTC.
Data set [2] deals with HT-22. Kind of data set: In vitro neurotoxicity (concentration producing 50% toxicity [TC50]) was measured by (MTT) reduction assay on murine HT-22 hippocampal cell cultures and compared to those of parent exifone. The format is functional. As to conditions: Mus musculus, read-out: TC50 (the source's name).
The test system of data set [3] is HT-22. Kind of data set: In vitro neuroprotective activity estimated through their protective effects against L-homocysteic acid(L-HCA) cytotoxicity) on murine HT-22 hippocampal cell cultures and compared to those of exifone (MTT reduction assay). The format is functional, Mus musculus.
The subject of data set [4] is HT-22. Briefly: In vitro neurotoxicity (Maximum Tolerated concentration[MTC]) was measured by (MTT) reduction assay on murine HT-22 hippocampal cell cultures and compared to those of parent exifone. Type of data set: functional, Mus musculus.
Data set [5] in a line: Ratio of MTC to PC50 after measurement of LDH activity; Safety ratio. The format is functional. The method, boiled down:
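Safety index: MTC divided by PC50, both from LDH release in HT-22 cells. MTC comes from 48 h drug exposure alone; PC50 from 1 h antioxidant pretreatment followed by 48 h 2 mM L-HCA exposure. Both derived by linear regression.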

Data set [6] concerns HT-22. Briefly: The concentration producing 50%protection (PC50) was measured by lactate dehydrogenase (LDH) activity. In vitro neuroprotective activity estimated through their protective effects against L-homocysteic acid(L-HCA) cytotoxicity on murine HT-22 hippocampal cell cultures and compared to those of exifone. Type of data set: functional, Mus musculus.
A short description of data set [7]: Ratio of MTC to PC50 in MTT reduction assay; Safety ratio. Type of data set: functional. The gist of the method:
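Safety index: MTC divided by PC50, both from MTT reduction in HT-22 cells. MTC comes from 48 h drug exposure alone; PC50 from protection against 48 h 2 mM L-HCA after 1 h pretreatment. Both estimated by linear regression.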
On the technique in general: Formazan colour is commonly taken as a measure of viable cells.

Data set [8] can be described thus: (§2) In vitro neurotoxicity (concentration producing 50% toxicity [TC50]) was measured by quantification of cellular lysis after measurement of LDH activity released from damaged cells. The format is cell-based. The following applies: mouse, HT-22 cells; read-out: TC50 (the source's name).
Data set [9] concerns HT-22. Kind of data set: In vitro neuroprotective activity estimated through their protective effects against L-homocysteic acid(L-HCA) cytotoxicity) on murine HT-22 hippocampal cell cultures and compared to those of exifone. (MTT reduction assay). Type of data set: functional, Mus musculus.
Data set [10] in a line: (§3) In vitro neurotoxicity (concentration producing 50% toxicity [TC50]) was measured by (MTT) reduction assay on murine HT-22 hippocampal cell cultures and compared to those of parent exifone,. The format is cell-based. As to conditions: mouse, HT-22 hippocampal cells; read-out: TC50 (the source's name).
In data set [11] the test system is HT-22. Kind of data set: The concentration producing 50%protection (PC50) was obtained for lactate dehydrogenase (LDH) activity. In vitro neuroprotective activity estimated through their protective effects against L-homocysteic acid(L-HCA) cytotoxicity on murine HT-22 hip pocampal cell cultures and compared to those of exifone. The format is functional, Mus musculus.

Data set [12] has as its system HT-22. The description is as §1. The format is functional, Mus musculus.
Data set [13] deals with HT-22. Described as §2. The following applies: Mus musculus, read-out: TC50 (the source's name). Type of data set: functional.
The test system of data set [14] is HT-22. Briefly: In vitro neuroprotective activity estimated through their protective effects against L-homocysteic acid(L-HCA) cytotoxicity) on murine HT-22 hippocampal cell cultures and compared to those of exifone(MTT reduction assay). The format is functional, Mus musculus.
Data set [15] has as its system HT-22. Described as §3. The format is functional. As to conditions: Mus musculus, read-out: TC50 (the source's name).

On to `O=C(c1ccccc1)c1ccc(NC(CO)CO)c2c1NC(CO)CO2` (stereo not drawn), for which the MNTC in data set [1] is greater than 250 µM.
Consider `O=C(c1ccccc1)c1ccc(O)c2c1NC1(CCCC1)CO2`, for which the CC50 amounted to 37.5 µM in data set [2] and 36.4 µM in data set [8]. For the same compound, the PC50 is 25 µM in data set [3] and 18.4 µM in data set [6]. In addition, the MNTC in [1] worked out at 25 µM. In addition, in [4], the MTC was found to be 25 µM. The values for the Ratio in data set [5] and in data set [7] were 1.4 and 1, respectively.
With `CC(C)(C)C1COc2c(O)ccc(C(=O)c3ccccc3)c2N1` (stereo not drawn), the MNTC in data set [1] is 5 µM.
Same read-out and setting: the value for `CC1(C)COc2c(NC(CO)CO)ccc(C(=O)c3ccccc3)c2N1` was greater than 250 µM.
Regarding `CC(C)(C)C1COC2(O)C(O)=CC=C(C(=O)c3ccccc3)C2=N1` (stereo not drawn), the PC50 was 6.5 µM in [9] and 5.8 µM in [11]. Besides, the CC50 in data set [10] is 17.6 µM; in data set [13] it was 38.1 µM. The MTC in data set [4] and in data set [12] was 10 µM throughout. In addition, the results for the Ratio in data set [5] and in [7] were 1.7 and 1.5, respectively.
On to `CC(C)CNc1ccc(C(=O)c2ccccc2)c2c1OCC1(CCCC1)N2`, for which the PC50 in data set [14] and in data set [6] was greater than 10 µM in each case. For the same compound, the CC50 in data set [2] and in data set [8] was greater than 250 µM each time. Also, in data set [1], the MNTC was greater than 250 µM. Moreover, the MTC in data set [4] is 10 µM. Moreover, the Ratio in [5] and in [7] was less than 1 each time.
Consider `CC(C)CCNc1ccc(C(=O)c2ccccc2)c2c1OCC(C(C)(C)C)N2` (stereo not drawn), for which the MNTC in data set [1] turned out to be 10 µM.
Take `O=C(c1ccccc1)c1ccc(NCc2ccccc2)c2c1NC(c1ccccc1)(c1ccccc1)CO2`: in data set [1], the MNTC is greater than 250 µM.
As for `O=C(C1=CC=C(O)C2(O)OCC(CO)N=C12)c1ccccc1` (stereo not drawn), in data set [1], the MNTC came to 25 µM.
Consider `CC1(CO)COc2c(NCCO)ccc(C(=O)c3ccccc3)c2N1` (stereo not drawn), for which the MNTC in [1] is greater than 250 µM.
The same measure, in the same setting: the value for `CC1(C)COc2c(NCc3ccccc3)ccc(C(=O)c3ccccc3)c2N1` was greater than 250 µM.
Regarding `O=C(c1ccccc1)c1ccc(NCc2ccccc2)c2c1NC1(CCCC1)CO2`, the PC50 in data set [14] was 6.9 µM; in data set [6], 7.1 µM. The CC50 in [2] and in data set [8] was greater than 250 µM in each case. In addition, the MNTC in data set [1] was greater than 250 µM. Moreover, the MTC in data set [4] was greater than 250 µM. The Ratio in data set [5] and in [7] was greater than 36 in each case.
Regarding `O=C(c1ccccc1)c1ccc(NCCO)c2c1NC(CO)(CO)CO2`, the MNTC in data set [1] was greater than 250 µM.
In the case of `O=C(c1ccccc1)c1ccc(O)c2c1NC(CO)CO2` (stereo not drawn), the MNTC in [1] came to 10 µM.
Same read-out and setting: the value for `CC(C)CCNc1ccc(C(=O)c2ccccc2)c2c1OCC(C)(C)N2` was 10 µM; that for `CC(C)CCNc1ccc(C(=O)c2ccccc2)c2c1OCC(c1ccccc1)(c1ccccc1)N2` was greater than 250 µM.
On to `O=C(C1=CC=C(O)C2(O)OCC3(CCCC3)N=C12)c1ccccc1` (stereo not drawn), for which the PC50 was 47.4 µM in [9] and 40.9 µM in data set [11]. For the same compound, the MNTC in data set [1] was found to be 50 µM. The results for the CC50 in [15] and in [8] were 109 µM and greater than 250 µM, respectively. In addition, the MTC in [4] worked out at 50 µM. In addition, the Ratio in data set [5] turned out to be 1.2; in data set [7], 1.1.
As for `CC(C)(C)C1COc2c(NCc3ccccc3)ccc(C(=O)c3ccccc3)c2N1` (stereo not drawn), the MNTC in data set [1] is greater than 250 µM.
As to `CC1(CO)COc2c(NC(CO)CO)ccc(C(=O)c3ccccc3)c2N1` (stereo not drawn), the MNTC in [1] is greater than 250 µM.
The same measure, in the same setting: to `CC1(C)COc2c(NCCO)ccc(C(=O)c3ccccc3)c2N1` belongs 100 µM.
Consider `CC(C)(C)C1COc2c(NCCc3ccccc3)ccc(C(=O)c3ccccc3)c2N1` (stereo not drawn), for which the results for the PC50 in data set [14] and in data set [11] were 8.8 µM and 8.9 µM, respectively. For the same compound, the CC50 in data set [2] and in data set [8] was greater than 250 µM throughout. Besides, the MNTC in data set [1] worked out at 250 µM. For the same compound, in [4], the MTC is 100 µM. Further, the Ratio is 28 in data set [5] and 11 in [7].
